Measurements of several laboratories.
Lines come from different studies, so protocols differ.
CDK5 with p25: Cyclin-dependent kinase 5, with p25 (CDK5, Homo sapiens, UniProt Q00535)
CDK5 with p35: Cyclin-dependent kinase 5, with p35 (CDK5, Homo sapiens, UniProt Q00535)
CDK5: Cyclin-dependent kinase 5 (CDK5, Homo sapiens, UniProt Q00535)

Structure (SMILES) | target | assay | conditions | measurement | result
Cc1ccc(NC(=O)c2ccc(C)c(C(F)(F)F)c2)cc1C#Cc1nn(C2CCC(O)CC2)c2ncnc(N)c12 (stereo not drawn) | CDK5 with p25 | cell-free assay | 10 µM | remaining signal | 87%
Cc1ccc(C(=O)NCc2ccsc2)cc1C#Cc1cn(C(C)C)c2ncnc(N)c12 | CDK5 with p35 | enzyme activity, inhibitor | 1 µM | activity vs control | 96%
Nc1nc(Nc2ccc(S(N)(=O)=O)cc2)nn1C(=O)c1c(F)cccc1F | CDK5 with p25 | cell-free assay | 0.5 µM | remaining signal | 2.54%
O=C1NC(c2ccccn2)Sc2ccccc21 (stereo not drawn) | CDK5 | cell-free assay, competition with immobilised ligand | 1 µM | remaining binding | 86%
CCCOc1ccc(OC)c(F)c1C(=O)c1ccc(C(=O)N[C@@H]2CNC[C@H]2NC(=O)c2ccc3[nH]ncc3c2)cc1 | CDK5 with p25 | enzyme activity, inhibitor | 10 µM | remaining activity | 1%
CC(C)CC(=O)N1CCc2nc(-c3ccc(Br)cc3)nc(N(C)Cc3ccccc3)c2C1 | CDK5 | cell-free assay, competition with immobilised ligand | 0.1 µM | remaining binding | 100%
Oc1ccc(-c2nc(-c3ccncc3)c(-c3ccc(F)cc3)[nH]2)cc1 | CDK5 with p25 | cell-free assay | 0.5 µM | remaining signal | 96%
Cc1c(NC(=O)c2cc(C(N)=O)nc3cc(F)ccc23)c(C(F)(F)F)nn1Cc1ccc(C#N)cc1 | CDK5 | cell-free assay, competition with immobilised ligand | 1 µM | remaining binding | 100%
O=C1Nc2ccc(Cl)cc2C1=Cc1cc(Cl)c(O)c(Cl)c1 | CDK5 with p25 | cell-free assay | 0.5 µM | remaining signal | 82.6%
Nc1ncnc2occ(-c3ccc(NC(=O)Nc4cc(C(F)(F)F)ccc4F)cc3)c12 | CDK5 | cell-free assay, inhibitor | 20 µM | remaining signal | 0.55%
CO[C@@H](C)c1c(Nc2ccc([C@@H](N(C)C(=O)C3CCS(=O)(=O)CC3)C(F)(F)F)cc2)cnc2cc(Cl)nn12 | CDK5 | cell-free assay, competition with immobilised ligand | 1 µM | remaining binding | 99%
N#CCCc1ccc2c(c1)-c1[nH]c3ccc([N+](=O)[O-])cc3c1CC(=O)N2 | CDK5 with p25 | cell-free assay | 0.5 µM | remaining signal | 5.79%
CNC(=O)c1ccc(Nc2ncc(C(F)(F)F)c(NCc3nccnc3N(C)S(C)(=O)=O)n2)cc1 | CDK5 | cell-free assay, competition with immobilised ligand | 0.1 µM | remaining binding | 81%
CC(C)c1ccc(NC(=O)c2cccs2)c(-c2nc3ccccc3[nH]c2=O)c1 | CDK5 with p35 | enzyme activity, inhibitor | 1 µM | activity vs control | 103%
O=C1NC(=O)c2cc(Nc3ccc(F)cc3)c(Nc3ccc(F)cc3)cc21 | CDK5 with p25 | cell-free assay | 0.5 µM | remaining signal | 85.9%
CC(=O)c1c(NS(C)(=O)=O)c2cc(-c3ccc(Cl)cc3)c(-c3ccc(Cl)cc3Cl)nc2n(C)c1=O | CDK5 | cell-free assay, competition with immobilised ligand | 1 µM | remaining binding | 100%
CC[C@H](C)[C@H](NC(=O)[C@H](CCC(N)=O)NC(=O)[C@H](CC(C)C)NC(=O)[C@H](CCSC)NC(=O)[C@H](CCCCN)NC(=O)[C@H](CO)NC(=O)[C@H](CO)NC(=O)[C@H](CCSC)NC(=O)[C@H](CC(C)C)NC(=O)[C@H](CC(N)=O)NC(=O)[C@@H](NC(=O)[C@@H](NC(=O)[C@H](CO)NC(=O)[C@H](CC(C)C)NC(=O)[C@H](CS)NC(=O)[C@H](CCCNC(=N)N)NC(=O)[C@H](CC(=O)O)NC(=O)[C@H](Cc1c[nH]c2ccccc12)NC(=O)[C@H](Cc1ccccc1)NC(=O)[C@H](C)NC(=O)[C@H](CCC(=O)O)NC(=O)[C@@H](N)CCCCN)C(C)C)[C@@H](C)CC)C(=O)N[C@@H](CC(N)=O)C(=O)N[C@@H](C)C(=O)O | CDK5 with p25 | enzyme activity, inhibitor, radiometric | 100 µM, 20 min | remaining activity | 59%
Cc1cc(NC(=O)c2cccc3cc(-c4cccc5[nH]nc(N)c45)ccc23)ccc1F | CDK5 with p35 | enzyme activity, inhibitor | 0.1 µM | activity vs control | 103%
